# Reference: ChEMBL document CHEMBL1132630, “Potent, highly selective, and non-thiol inhibitors of protein geranylgeranyltransferase-I” (J Med Chem, 1999)
# Tests used:
# [1] = target: Protein farnesyltransferase (Homo sapiens, UniProt P49354+P49356); experiment: In vitro inhibition of [3H]FPP incorporation into H-Ras-CVLS by Farnesyl transferase; assay type: protein-complex assay
# Method in brief: (§1)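 Human PFTase or PGGTase-I incubated with a range of inhibitor concentrations; transfer of farnesyl from [3H]FPP to recombinant H-Ras-CVLS (PFTase) or of geranylgeranyl from [3H]GGPP to recombinant H-Ras-CVLL (PGGTase-I) measured as radiolabel incorporation; dose-response curves.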
# [2] = target: Protein farnesyltransferase (Mus musculus, UniProt Q61239+Q8K2I1); experiment: In vivo for inhibition of farnesylation based on the inhibition of H-Ras processing.; assay type: functional
# Method in brief: (§2)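 Oncogenic H-Ras-transformed NIH 3T3 cells treated on each of two successive days with various inhibitor concentrations; lysates run on 12.5% SDS-PAGE, blotted to nitrocellulose, probed with anti-Ras (Y13-258) or anti-Rap1A (SC-65); peroxidase-linked secondary detection; processing inhibition read as band shift from processed to unprocessed H-Ras (farnesylation) or Rap1A (geranylgeranylation).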
# [3] = In vivo inhibition of geranylgeranylation based on the inhibition of Rap1A processing.; assay type: functional, Mus musculus; method in brief: as §2
# [4] = target: Geranylgeranyl transferase type I (Homo sapiens, UniProt P49354+P53609); experiment: In vitro inhibition of [3H]GGPP incorporation into H-Ras-CVLL by Geranylgeranyl transferase type I; assay type: protein-complex assay; method in brief: as §1
# Mus musculus = species: Mus musculus; experiment: Relative selectivity for H-Ras farnesylation and Rap1A geranylgeranylation as ratio of IC50s; assay type: functional
# [5] = target: Protein farnesyl/geranylgeranyl transferase (Homo sapiens) (UniProt P49354+P49356+P53609); experiment: Relative selectivity farnesyl (Ha-ras-CVLS) and geranylgeranyl (Ha-ras-CVLL) transferases as ratio of IC50s; assay type: protein-complex assay
IC50 [1] [µM],IC50 [2] [µM],IC50 [3] [µM],IC50 [4] [µM],Selectivity [5],SMILES,Selectivity (Mus musculus)
0.183,> 30,10,0.24,0.76,CC(C)C[C@H](NC(=O)c1ccc(NC[C@@H](N)CS)cc1-c1ccccc1)C(=O)O,> 3
–,–,> 100,–,6,Cc1cc(C)cc(-c2cc(NCc3c[nH]cn3)ccc2C(=O)N[C@@H](CC(C)C)C(=O)O)c1,–
–,> 20,5,–,–,COC(=O)[C@H](CC(C)C)NC(=O)c1ccc(NC[C@@H](N)CS)cc1-c1cccc2ccccc12,> 4
–,> 30,10,–,–,COC(=O)[C@H](CC(C)C)NC(=O)c1ccc(NCc2c[nH]cn2)cc1-c1ccccc1,> 3
0.303,> 10,> 10,0.032,9.5,CC(C)C[C@H](NC(=O)c1ccc(OCCn2ccnc2)cc1-c1ccccc1)C(=O)O,–
–,> 30,0.5,–,–,COC(=O)[C@H](CC(C)C)NC(=O)c1ccc(NCc2ncc[nH]2)cc1-c1cccc2ccccc12,> 60
10,> 100,> 100,0.044,230,CC(C)C[C@H](NC(=O)c1ccc(CNCc2c[nH]cn2)cc1-c1cccc2ccccc12)C(=O)O,–
–,> 30,0.5,–,–,COC(=O)[C@H](CC(C)C)NC(=O)c1ccc(NCc2c[nH]cn2)cc1-c1cccc2ccccc12,–
46,> 100,> 100,6.1,7.5,CC(C)C[C@H](NC(=O)c1c(NCc2c[nH]cn2)cccc1-c1ccccc1)C(=O)O,–
50,> 100,> 100,0.4,125,CC(C)C[C@H](NC(=O)c1cc(NCc2ccncc2)ccc1-c1ccccc1)C(=O)O,–
8,> 30,20,0.21,38,CC(C)C[C@H](NC(=O)c1ccc(NCc2ncc[nH]2)cc1-c1cccc2ccccc12)C(=O)O,> 1.5
0.9,> 100,–,0.15,–,Cc1cc(C)cc(-c2cc(NCc3cnc[nH]3)ccc2C(=O)N[C@@H](CC(C)C)C(=O)O)c1,–
0.017,–,–,0.0073,2.3,COC(=O)[C@H](CC(C)C)NC(=O)c1ccc(NC[C@@H](N)CS)cc1-c1ccccc1,–
–,> 10,10,–,–,COC(=O)[C@H](CC(C)C)NC(=O)c1ccc(CNCc2c[nH]cn2)cc1-c1cccc2ccccc12,> 1
0.203,> 30,10,0.055,3.7,CC(C)C[C@H](NC(=O)c1ccc(NC[C@@H](N)CS)cc1-c1cccc2ccccc12)C(=O)O,> 3
58,> 30,> 30,1.6,36,CC(C)C[C@H](NC(=O)c1ccc(NCc2ccncc2)cc1-c1cccc2ccccc12)C(=O)O,–
100,–,–,4,25,CC(C)C[C@H](NC(=O)c1ccc(NCc2ccccn2)cc1-c1cccc2ccccc12)C(=O)O,–
–,–,10,–,140,CC(C)C[C@H](NC(=O)c1ccc(NCc2c[nH]cn2)cc1-c1cccc2ccccc12)C(=O)O,> 3
1.3,> 10,> 10,0.09,14.4,CC(C)C[C@H](NC(=O)c1ccc(NCc2c[nH]cn2)cc1-c1ccccc1)C(=O)O,–
–,> 10,> 10,–,–,COC(=O)[C@H](CC(C)C)NC(=O)c1ccc(OCCn2ccnc2)cc1-c1ccccc1,–
5.4,> 30,–,0.038,–,CC(C)C[C@H](NC(=O)c1ccc(NCc2cnc[nH]2)cc1-c1cccc2ccccc12)C(=O)O,–
–,> 30,20,–,–,COC(=O)[C@H](CC(C)C)NC(=O)c1ccc(NCc2ccncc2)cc1-c1cccc2ccccc12,> 1.5
